# From PubChem
# Rows were chosen to be rich in hits. Some 2.7% of all compounds tested hit in one or more screens of this group.
# OX1R antag-1: antagonists of human orexin 1 receptor (OX1R); actives 1.8% (n = 330,000); inhibition, % at 6.6 µM; Orexin/Hypocretin receptor type 1 (Homo sapiens), O43613; AID 485270, 2010; OX1R-expressing cells, FRET antagonist read-out; in the data active = inhibition mostly above about 38%, no sharp cut-off; inactive = mostly below about 40%;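 note: 0% = agonist challenge alone and 100% = reference antagonist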
# V1aR counter: agonists of human V1a receptor, primary screen, counter-screen for OXTR agonist project, fluorescence, CHO-V1R cells; Vasopressin V1a receptor (Homo sapiens), P37288; Fluo-8 calcium fluorescence, agonist mode; 0% DMSO, 100% 3 nM vasopressin; activation, % at 3 µM; actives 0.25% (n = 320,000); AID 2797, 2010;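 active = activation above the mean activation of all tested compounds plus 3 SD, per screening run, cut at about 20% in these data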;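 note: signal is peak over basal fluorescence ratio across a 100 second FLIPR read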
# Target sequence (P37288 whole entry, looked up): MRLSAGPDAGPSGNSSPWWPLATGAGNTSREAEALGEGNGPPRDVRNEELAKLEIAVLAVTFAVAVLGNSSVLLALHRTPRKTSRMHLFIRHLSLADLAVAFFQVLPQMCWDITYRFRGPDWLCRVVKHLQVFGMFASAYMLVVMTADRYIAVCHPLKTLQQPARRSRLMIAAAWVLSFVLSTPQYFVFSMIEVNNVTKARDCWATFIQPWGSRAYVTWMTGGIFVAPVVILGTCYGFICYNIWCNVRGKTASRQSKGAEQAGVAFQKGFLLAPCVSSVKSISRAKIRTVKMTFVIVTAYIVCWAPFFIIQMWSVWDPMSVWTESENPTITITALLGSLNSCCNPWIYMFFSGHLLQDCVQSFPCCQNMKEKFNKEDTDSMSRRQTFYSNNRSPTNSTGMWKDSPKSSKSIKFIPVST
# OX1R antag-2: OX1R (HCRTR1) antagonists, primary screen, fluorescence, CHO/OX1R cells, Fluo-8 calcium, orexin A; Fluo-8 calcium fluorescence; AID 434989, 2010; actives 0.43% (n = 330,000); inhibition, % at 5 µM;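 active = inhibition above its plate's threshold, mean inhibition of all tested compounds on the plate plus 3 SD, cut at about 37% in these data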;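 note: 0% = orexin A challenge wells and 100% = SB-334867-A antagonist wells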
# CHO parental Ca: ATP-evoked calcium signal inhibitors, parental CHO, primary screen, counter-screen for OX1R antagonist project, cell-based, fluorescence, Fluo-8 calcium dye. parental CHO-K1, ATP-induced calcium, Fluo-8 fluorescence. inhibition, % at 5.6 µM. actives 0.63% (n = 330,000). AID 463079, 2010;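 active = inhibition above that plate's mean sample inhibition plus 3 SD, cut at about 26% in these data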;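 note: 0% = ATP-challenged DMSO wells and 100% = DMSO wells without ATP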
#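 Material: Parental CHO cells | Reagent: ATP | Compound dosing: Single nominal dose of 5.6 µM per compound | Detection: Intracellular calcium via Fluo-8 no-wash fluorescent dye | Read-out: % inhibition of ATP-induced calcium mobilization | Benchmarks: Low control ATP plus DMSO, high control DMSO only | Replicates: Singlicate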
# OXTR potentiate: human OXTR potentiators, primary screen, fluorescence, CHO-OTR cells, Fluo-8 calcium; Oxytocin receptor (Homo sapiens), P30559; Fluo-8 calcium fluorescence, potentiator mode; 0% = oxytocin EC15, 100% = EC100; activation, % at 3 µM; actives 0.061% (n = 320,000);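 active = activation above that plate's cutoff, the mean activation of tested compounds plus 3 SD, cut at about 6.6% in these data, passing the limit was not always enough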;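 note: 100% uses oxytocin at 75 nM as the full agonist control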
#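 test system = CHO-OTR cells, human receptor | compound = single-point 3.0 µM | schedule = 6 min compound pre-incubation at room temperature, 100 s kinetic read | signal = Fluo-8 no-wash calcium dye fluorescence, excitation 470-495 nm, emission 515-575 nm | repeats = single well per compound, singlicate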
# OXTR agonist: human OXTR agonists, primary screen, fluorescence, CHO-OTR cells, Fluo-8 calcium. Oxytocin receptor (Homo sapiens), P30559. Fluo-8 calcium fluorescence; normalized: DMSO 0%, oxytocin 100%. activation, % at 3 µM. actives 0.32% (n = 320,000). AID 2435, 2010;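 active = activation above the mean of all tested compounds plus 3 SD, cutoff set per screening run, cut at about 20% in these data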;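 note: peak over basal fluorescence ratio from a 100 s FLIPR kinetic read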
# * = called active by the depositor.
SMILES,OX1R antag-1,V1aR counter,OX1R antag-2,CHO parental Ca,OXTR potentiate,OXTR agonist
O=C(Nc1ccc(Br)cc1)c1cccc(S(=O)(=O)Nc2ccccn2)c1,0.7,8.2,-21.6,-10.1,-9.2,5.4
O=C(Cc1cccs1)Nc1cc(S(=O)(=O)N2CCCCC2)ccc1Cl,6.5,0.6,-19.2,-30.7,1.7,0.5
Cc1ccc(S(=O)(=O)N2CCOCC2)cc1C(=O)OCCOc1cccc(Cl)c1,10.2,2.9,-15.0,-15.9,-7.2,4.7
N#Cc1cc(NC2CCCC2)c([N+](=O)[O-])cc1C#N,45.1,1.1,-22.5,-11.1,-7.1,-1.8
CCN(CC)CCCN(C(=O)c1cccc(C)c1)c1nc(-c2ccc(OC)cc2)cs1,12.9,2.7,-36.1,-25.4,-6.1,6.8
CCC(C)[C@H](NC(=O)OC(C)(C)C)C(=O)NCC1CCC(C(=O)N[C@@H](Cc2ccccc2)C(=O)O)CC1 (some centres undefined),-4.2,0.5,-11.0,1.5,-0.7,0.4
Cc1c(NS(=O)(=O)c2cccc(C(=O)N3CCC(C)CC3)c2)c(=O)n(-c2ccccc2)n1C,3.2,0.4,-10.4,-9.0,-5.9,0.6
CN(CC(=O)Nc1ccccc1Cl)C(=O)COC(=O)c1ccc([N+](=O)[O-])s1,43.5*,1.1,-10.0,-0.5,0.7,0.9
O=[N+]([O-])c1ccc(S(=O)(=O)Nc2ccncc2)cc1,24.5,-1.2,-0.7,15.2,-10.5,-0.4
O=C(COC(=O)Cc1cccs1)NCc1ccc(F)cc1,2.4,0.8,-8.8,-2.9,-2.0,0.0
CCN(Cc1nc2cc(Cl)ccc2c(=O)[nH]1)C(=O)c1ccc(C)c(NC(=O)c2ccco2)c1,76.4*,1.7,24.7,-29.3,-2.1,1.9
CCCCCCNc1nc(Cl)nc(NC(C)(C)CO)n1,6.0,-1.0,-23.4,-23.9,-2.0,-4.1
CCn1c(C)c(P(c2ccccc2)c2ccccc2)[n+]2ccccc12,-4.2,-0.1,-3.5,-9.7,-4.5,-0.6
Cc1nc2c(ccc3nc(NC(=O)c4ccc5c(c4)OCCO5)sc32)s1,64.4*,0.2,20.2,-18.6,-3.1,0.2
Oc1c(Br)cc(Br)c(/C=N/n2c(-c3ccccc3)n[nH]c2=S)c1Br,71.1*,2.3,3.0,-2.5,-14.4,0.0
CN(Cc1ccccc1)C(=O)CN1C(=O)c2ccc([N+](=O)[O-])cc2C1=O,69.7*,0.5,-30.2,-4.5,-12.6,-0.1
C/C=C/c1ccc(OCC(=O)Nc2cc(S(=O)(=O)N3CCOCC3)ccc2N2CCCC2)c(OC)c1,7.0,-1.3,-32.9,-12.9,-12.6,-1.7
Cc1ccccc1CS(=O)(=O)c1nnc([C@H](Cc2ccccc2)NC(=O)OC(C)(C)C)o1,1.4,-0.3,34.1,50.8*,-7.7,-0.8
Cc1cccc(NC(=O)CSCC(=O)NCc2ccco2)c1,37.6,0.3,-3.4,-1.5,-4.7,-0.1
O=c1[nH]c(C2CCN(S(=O)(=O)c3ccccc3C(F)(F)F)CC2)nc2c1nnn2Cc1cccc(F)c1,9.6,-1.0,-18.7,-2.7,-9.6,-0.4
COc1cc(/C=N/n2c(-c3ccccc3)n[nH]c2=S)cc(OC)c1O,8.2,0.2,-7.9,3.6,-2.2,-0.2
N=C(N)c1ccc(/C=C/c2ccc(C(=N)N)cc2O)cc1,46.3*,1.6,-6.7,-7.2,4.7,0.6
O=C(Nc1ccc(S(=O)(=O)N2CCCCC2)cc1)c1ccc(CN2CCc3ccccc3C2)cc1,16.2,8.5,-9.9,46.9*,-8.2,12.7
O=S(=O)(c1ccc2c(c1)OCCO2)N1CCN(c2ncnc3sccc23)CC1,60.9,8.6,20.5,40.4*,-11.2,14.8
O=C(Oc1cccc(C(=S)N2CCOCC2)c1)c1cc([N+](=O)[O-])cc([N+](=O)[O-])c1,67.6*,0.3,-14.3,-8.3,-11.6,-0.6
SMILES,OX1R antag-1,V1aR counter,OX1R antag-2,CHO parental Ca,OXTR potentiate,OXTR agonist
C=CC[n+]1c(/C=C/c2ccc(OC(C)=O)c(OC)c2)ccc2ccccc21,48.4*,0.0,-9.3,5.5,-11.3,1.9
CCc1ccc[n+](-c2[nH]c(=O)sc2/C=N/N=C(\[O-])c2ccncc2)c1,40.0*,0.9,-14.3,-6.7,-4.4,0.2
Cc1cccn2c(=O)c3cc(C(=O)NCCN4CCOCC4)c(=N)n(CCN4CCOCC4)c3nc12,53.1*,1.4,-0.6,1.3,-13.4,0.2
O=S(=O)(c1cccc(Br)c1)N1CCN(c2ccnc3cc(Cl)ccc23)CC1,18.5,4.8,-3.7,34.9*,-11.8,0.7
O=C1C=C(Nc2ccccc2O)c2ccccc2C1=O,57.6*,1.8,-3.1,-9.4,2.9,1.5
CCOC(=O)c1ccc(NC(=O)c2cc3c(s2)CCC3)cc1,69.7*,3.2,-5.4,-7.4,-6.7,2.9
CCOC(=O)[C@@H]1[C@H]2COc3ccc(Br)cc3[C@H]2N2C(=O)N(c3ccc(F)cc3)C(=O)[C@@]12C,13.6,0.6,-6.5,-10.3,1.9,0.2
Cc1nnsc1S(=O)c1ccccc1Cl (centres undefined),3.3,0.7,-21.2,-3.3,-12.3,3.4
COc1ccc(OC)c(CNn2c(-c3cccc(C)c3)nc3ccccc3c2=O)c1,50.0*,-1.1,6.2,-25.5,-2.0,-1.4
Cc1cc(C)n2nc(C(=O)OCC(=O)NNC(=O)c3ccccc3)nc2n1,0.3,0.6,-9.9,-5.9,-5.2,0.4
COc1ccc(CCNC(=O)Cn2ccc3cc(S(=O)(=O)N4CCCC4)ccc32)cc1OC,57.2*,0.2,8.8,-15.1,-0.1,0.1
O=C(CN1C(=O)/C(=C\c2ccccc2Br)Oc2ccccc21)NCCCN1CCOCC1,49.0*,4.4,18.8,-24.2,-9.1,3.6
COc1ccc(COC(=O)C2CCN(S(=O)(=O)c3ccc(OC)c(OC)c3)CC2)cc1,2.1,5.4,-0.6,-14.4,-12.5,6.3
Cc1ccc(C(=O)Nc2ccccc2C(=O)NC(Cc2ccccc2)C(=O)O)cc1 (centres undefined),6.6,0.4,-5.2,-10.8,-2.8,-0.6
Cc1ccc(S(=O)(=O)N/N=C/c2ccc(C(=O)O)cc2)cc1,10.7,0.0,-1.4,-17.4,-17.2,0.2
